Assay results reported in ChEMBL document CHEMBL4229422, “Synthesis and pharmacological evaluation of pyrazolo[4,3-c]quinolinones as high affinity GABAA-R ligands and potential anxiolytics” (Bioorg Med Chem, 2018).
Activity calls are given as the source filed them. The rule behind the calls is not given here.

Assays:
[1] = Displacement of [3H]-FNZ from benzodiazepine binding site of GABAA receptor in bovine synaptosomal membranes after 1 hr by scintillation counting method; format: cell membranes, Bos taurus
[2] = system: Rattus norvegicus; experiment: Toxicity in Wistar rat assessed as change in locomotor activity at 0.25 to 3 mg/kg, ip administered 30 mins; format: organism-based; conditions: in vivo, 0.5 h
In short: (§1)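 Locomotor or exploratory activity was scored as the number of closed-arm entries during the 5 min EPM session. Male Wistar rats (280–320 g) received 0.25–3 mg/kg ip 30 min beforehand, in propylenglycol diluted with 0.6 % v/v Tween 80. Vehicle-injected controls were included. About 7 rats per dose, ANOVA.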

[3] = system: Rattus norvegicus; experiment: Anxiolytic activity in Wistar rat assessed as increase in time spent on open arms at 0.5 mg/kg, ip administered 30 mins prior to testing measured for 5 mins by elevated plus-maze test; format: functional, organism-based
In short: (§2)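 Adult male Wistar rats (65–75 days, 280–320 g), group-housed, 12 h light–dark, 21-22 °C, handled on four days beforehand. Doses of 0.25, 0.5, 1 and 3 mg/kg were dissolved in propylenglycol, diluted in aqueous 0.6 % v/v Tween 80 and given ip 30 min before the EPM. Vehicle controls received the same mixture. Behaviour was recorded 5 min as % time in open arms relative to open plus closed arms. About 7 rats per dose, mean ± S.E.M., ANOVA.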

[4] = system: Rattus norvegicus; experiment: Anxiogenic activity in Wistar rat assessed as reduction in time spent on open arms at 0.25 to 0.5 mg/kg, ip administered 30 mins prior to testing measured for 5 mins by elevated plus-maze test; format: functional, organism-based; in short: as §2
[5] = system: Rattus norvegicus; experiment: Anxiolytic activity in Wistar rat assessed as time spent on open arms at 1 mg/kg, ip administered 30 mins prior to testing measured for 5 mins by elevated plus-maze test (reference value: 20%); format: functional; in short: as §2
[6] = system: Rattus norvegicus; experiment: Toxicity in Wistar rat assessed as change in locomotor activity at 1 mg/kg, ip administered 30 mins; format: organism-based; conditions: in vivo, 0.5 h; in short: as §1
[7] = system: Rattus norvegicus; experiment: Anxiogenic activity in Wistar rat assessed as reduction in time spent on open arms at 0.25 to 3 mg/kg, ip administered 30 mins prior to testing measured for 5 mins by elevated plus-maze test; format: functional, organism-based; in short: as §2

IC50 [1]	Ki [1]	Compound	other results
1.84 nM	0.98 nM	COc1ccc2[nH]cc3c(=O)n(-c4ccc(F)cc4)nc-3c2c1	
1.5 nM	0.797 nM	COc1ccc2[nH]cc3c(=O)n(-c4ccccc4F)nc-3c2c1	
1.47 nM	0.78 nM	O=c1c2c[nH]c3ccc(Br)cc3c-2nn1-c1ccc(F)cc1	Activity [7]: Active; Activity [2]: Toxic
0.589 nM	0.313 nM	Cc1ccc2[nH]cc3c(=O)n(-c4ccccc4)nc-3c2c1	

Continued, compound first:

Compound	IC50 [1]	Ki [1]	other results
Cc1ccc2[nH]cc3c(=O)n(-c4ccc(F)cc4)nc-3c2c1	1.15 nM	0.612 nM	
COc1ccc(-n2nc3c4cc(Br)ccc4[nH]cc-3c2=O)cc1	0.326 nM	0.173 nM	Activity [2]: Non-Toxic; Activity [3]: Active
O=c1c2c[nH]c3ccc(Br)cc3c-2nn1-c1ccccc1	0.823 nM	0.437 nM	Activity [4]: Active
Cc1ccc2[nH]cc3c(=O)n(-c4ccccc4F)nc-3c2c1	0.37 nM	0.196 nM	
COc1ccc(-n2nc3c4cc(C)ccc4[nH]cc-3c2=O)cc1	0.542 nM	0.288 nM	Activity [5]: 50%; Activity [6]: Non-Toxic
